hIAP block: human IAP inhibition; P09923; purified IAP, CDP-Star luminescence, 30 min; inhibition, % at 10 µM; 0.12% of 330,000 active; AID 2544;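 active means inhibition reaching a set limit with compound at 10 µM in the primary screen, cut at about 35% in these data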;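 further: plate controls were DMSO wells with enzyme for no effect and no-enzyme buffer wells for full effect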
Target sequence (P09923 whole entry, looked up): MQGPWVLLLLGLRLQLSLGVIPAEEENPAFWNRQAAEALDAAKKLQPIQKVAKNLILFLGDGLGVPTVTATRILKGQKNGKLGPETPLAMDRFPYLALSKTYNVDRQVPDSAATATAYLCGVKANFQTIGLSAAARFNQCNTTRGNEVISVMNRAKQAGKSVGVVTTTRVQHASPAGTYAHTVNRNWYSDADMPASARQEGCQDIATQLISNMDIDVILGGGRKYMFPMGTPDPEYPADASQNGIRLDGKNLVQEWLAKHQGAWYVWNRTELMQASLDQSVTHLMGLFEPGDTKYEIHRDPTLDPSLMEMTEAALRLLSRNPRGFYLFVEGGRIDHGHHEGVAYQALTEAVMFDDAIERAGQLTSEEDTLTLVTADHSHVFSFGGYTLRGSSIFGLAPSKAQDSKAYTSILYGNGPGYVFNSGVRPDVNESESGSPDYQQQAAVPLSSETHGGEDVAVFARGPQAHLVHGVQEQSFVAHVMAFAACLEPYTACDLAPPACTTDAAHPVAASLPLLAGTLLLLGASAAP
mIAP block: blocks mouse intestinal alkaline phosphatase | purified mouse IAP, CDP-Star luminescence, 30 min | 0.2% of 330,000 active | inhibition, % at 10 µM;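 active means inhibition of at least 40% at 10 µM in the primary screen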;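 further: plate controls were DMSO with enzyme for no effect and no enzyme wells for full effect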
hIAP activ: human IAP activation; 0.16% of 330,000 active; activation factor at 10 µM; AID 2524; purified human IAP, CDP-Star luminescence, 30 min; hits give high values; 1 = vehicle-only enzyme, 0 = enzyme-free background; P09923;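 active means activation factor of the enzyme at least 2-fold when tested at 20 µM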
bIAP act: intestinal alkaline phosphatase (bovine) activation; purified bovine IAP, CDP-star luminescence, 30 min; hits give high values; fold of DMSO-control signal, blank-subtracted; activation factor at 20 µM; 0.17% of 200,000 active;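 active means activation factor of 2 or more at 20 µM, a signal rise over negative controls twice the positive control's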
bIAP inhibitor: intestinal alkaline phosphatase (bovine) inhibition. AID 1019. 190,000 tested, under 10 active. inhibition, % at 20 µM. purified bovine IAP, CDP-star luminescence, 30 min;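 active means over 50% inhibition of intestinal alkaline phosphatase at 20 µM in the single-dose screen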
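System: Purified bovine intestinal alkaline phosphatase (IAP) enzyme | Input: IAP diluted 1/65,000,000 in the well | Also added: CDP-star chemiluminescent phosphatase substrate, 30 µM final | Dosing: 20 µM single dose | Times: Enzyme reaction for 30 min at room temperature | Detection: Luminescence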
mIAP activ: mouse IAP activation. muIAP, CDP-Star luminescence, 30 min; hits give high values; 1 = vehicle-only enzyme signal, 0 = enzyme-free wells. activation factor at 10 µM. 0.24% of 330,000 active. AID 2805;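 active means activation factor of at least 2 at 20 µM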
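Assay system: mouse IAP enzyme / Compound: DMSO-dissolved test compounds / Timing: 30 min, room temperature / Measured by: luminescence from enzymatic CDP-Star hydrolysis / Control set: DMSO-only wells, enzyme-free buffer wells as negative control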
hIAP act confirm: human IAP activation confirmation; 10% of 880 active; purified IAP, CDP-Star luminescence, 30 min; hits give low values; shares compounds with hIAP activ; activation (%Activity, negative = activation), % at 8.3 µM; AID 434926;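 active means at least twofold enzyme activation in any of six single-dose repeats, which the averaged readout prints as negative percent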
* = called active by the depositor; . = not tested or not shown. In the library only some 0.72% were active in any assay of this set; here they are far more common.

SMILES	hIAP block	mIAP block	hIAP activ	bIAP act	bIAP inhibitor	mIAP activ	hIAP act confirm
CC(=O)NNc1ncnc2c1cnn2-c1ccc(C)c(Cl)c1	-57	-18	1.6	1.1	-14	1.2	.
O=C(CNC(=S)N(CCCN1CCOCC1)Cc1cccs1)NCCN1CCOCC1	7	-2	0.93	0.9	15	1	.
CC(=O)Nc1ccc(S(=O)(=O)Nc2ccccn2)cc1	-9	9	1.1	1	4	0.91	.
NS(=O)(=O)c1cccc(C(=O)NC2CCSc3ccccc32)c1 (stereo unspecified)	5	-21	0.95	.	.	1.2	.
O=C(Nc1ccc(OC(F)(F)F)cc1)NC1CCC(Oc2ccc(C(=O)O)cc2)CC1 (stereo unspecified)	-280	-33	3.8*	.	.	1.3	-35
O=[N+]([O-])c1c(NCCCO)cc(SCc2ccco2)c2nonc12	-8	54*	1.1	0.9	5	0.46	.
COc1ccc(-n2c(=O)c3ccccc3n(CC(=O)NCc3ccco3)c2=O)cc1	6	2	0.94	1.1	-10	0.98	.
CCC(C)c1ccc(C(C)NC(=S)NC2CCCCC2)cc1 (stereo unspecified)	-256	-370	3.6*	.	.	4.7*	-72
COCCNC(=S)N=Nc1c(O)[nH]c2ccc([N+](=O)[O-])cc12	-141	18	2.4*	.	.	0.82	-40
Cn1cc(C(=O)N2CCc3ccccc32)cn1	-111	13	2.1*	0.9	10	0.87	2
C#CCOCCOCCOCCNc1nc(N2CCN(C(=O)CCCCCCCCCCNC(=O)Cn3cc(C[C@@H](C)O)nn3)CC2)nc(N2CCN(C(=O)CCCCCCCCCCNC(=O)[C@H](CCCCN)n3cc(CCCC(=O)O)nn3)CC2)n1	-8	-9	1.1	.	.	1.1	.
COc1cc(/C=C/C(=O)c2ccc(C)c([N+](=O)[O-])c2)cc(OC)c1O	47*	38	0.53	0.9	14	0.61	18
Cc1ccccc1S(=O)(=O)NNC(=O)C(=O)NNc1ccccn1	-210	9	3.1*	1.5	-49	0.91	1
C/C(CC1CC(COCCC(C)C)OC1=O)=N\NC(N)=S (stereo unspecified)	-11	24	1.1	1.1	-8	0.76	.
O=C(NCc1ccccn1)C(=O)N/N=C/c1ccccc1O	-198	4	3*	.	.	0.96	3
CCOC(=O)C1=C(CS(=O)(=O)c2ccccc2)NC(=O)NC1c1cc(OC)c(O)c(OC)c1 (stereo unspecified)	3	-1	0.97	.	.	1	.
Cc1cc(N(C)/N=C/c2ccccc2O)nc(-c2ccccc2O)n1	-130	-11	2.3*	1.2	-23	1.1	-37
O=C(NNC(=O)C1CCN(S(=O)(=O)c2ccc(Cl)cc2)CC1)c1ccccc1O	-37	28	1.4	.	.	0.72	.
CC(=O)Nc1ccc(S(=O)(=O)NNC(=O)C(=O)NNc2ccccn2)cc1	-185	7	2.8*	.	.	0.93	-31
Cc1cc(O)c2c(c1)C(=O)c1cc(O)cc(O)c1C2=O	0	18	1	.	.	0.82	.
O=C(NNC(=O)c1ncc(Cl)c(Cl)c1Cl)c1ccc(F)cc1	-116	11	2.2*	.	.	0.89	-2
Cc1cccc(C(=O)OCN2C(=O)c3ccccc3C2=O)c1[N+](=O)[O-]	42*	3	0.58	.	.	0.97	10
Fc1cccc(/C=N/Nc2ncnc3nc[nH]c23)c1	-97	-10	2	1	0	1.1	.
CC(C)C(OC(=O)C1=Cc2ccccc2OC1)C(=O)NC1CCCC1 (stereo unspecified)	12	-6	0.88	0.9	8	1.1	.
CC(NC(=O)CSc1ncccn1)c1ccccc1 (stereo unspecified)	67*	-5	0.33	0.9	7	1	0
SMILES	hIAP block	mIAP block	hIAP activ	bIAP act	bIAP inhibitor	mIAP activ	hIAP act confirm
CCCCCOc1ccc(C(=O)NCC(=O)NCC(=O)OCC)cc1	3	1	0.97	1	4	0.99	.
COc1ccc(-c2csc(NC(=S)NC(=O)c3ccccc3)n2)cc1Br	-18	10	1.2	.	.	0.9	.
CN(C)c1ccc(N=Nc2ccccc2C(=O)OCC(=O)NC2CCCC2)cc1	40*	28	0.6	1.1	-6	0.71	10
CCOC(=O)Cc1csc(NC(=O)CN2C(=O)c3ccccc3S2(=O)=O)n1	-107	8	2.1*	1.4	-35	0.92	7
COc1ccc(-n2cc(CNCCc3nc(C)cc(C)n3)c(-c3ccccc3Cl)n2)cc1	4	-5	0.96	1.2	-20	1.1	.
Cc1cccc(C)c1NC(=O)CN(C)C(=O)CSC(=S)N1CCCC1	3	1	0.97	.	.	0.99	.

Screening results as filed in PubChem BioAssay.
